Experimental data taken from ChEMBL document CHEMBL1649475, “In vivo pharmacodynamic profile of tigecycline against phenotypically diverse Escherichia coli and Klebsiella pneumoniae isolates” (Antimicrob Agents Chemother, 2009).
Values after ≈ are worked out from the molar mass of the structure shown.

Key:
Escherichia coli [1] = test: Antibacterial activity against extended-spectrum beta-lactamase producing Escherichia coli isolate 315 by broth microdilution method; type: functional
In short: (§1)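 Tigecycline MICs by broth microdilution per CLSI guidelines, run in triplicate. Mueller-Hinton broth was prepared fresh less than 12 h before testing.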

[2] = Cmax in ICR mouse at 6.25 mg/kg, sc; settings: in vivo
Klebsiella pneumoniae [3] = test: Antibacterial activity against Klebsiella pneumoniae isolate 134 by broth microdilution method; type: functional; in short: as §1
Escherichia coli [4] = test: Antibacterial activity against Escherichia coli isolate 54 by broth microdilution method; type: functional; in short: as §1
Escherichia coli [5] = test: Antibacterial activity against extended-spectrum beta-lactamase producing Escherichia coli isolate 322 infected in ICR mouse assessed as change in bacterial load at 6.25 to 50 mg/kg, sc; type: functional; settings: dose mg/kg 6.25-50; route subcutaneous
In short: (§2)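 Female CD-1/ICR mice (~25 g) were made neutropenic with intraperitoneal cyclophosphamide, 150 mg/kg 4 days and 100 mg/kg 1 day before inoculation. Isolates were grown on blood agar at 35°C for 18–24 h, and 0.1 ml of 10^7 CFU/ml was injected intramuscularly per thigh. At 2 h, tigecycline in saline was given sc as single or multiple doses of 3.125–50 mg/kg. Thighs were homogenized at 24 h and plated. Read-out was mean change in log10 CFU/ml versus 0-h controls, three mice per group.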

[6] = Ratio of fAUC to MIC in Escherichia coli isolate 54-infected ICR mouse at bacteriostatic concentration; type: functional
In short: (§3)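 EI50, EI80 and the static exposure were read from fitted curves. Free AUC came from earlier mouse PK using concentration-dependent protein binding set at Cmax. MICs were run in triplicate by CLSI broth microdilution in Mueller-Hinton broth prepared <12 h before testing, or by Etest.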

Klebsiella pneumoniae [7] = test: Antibacterial activity against extended-spectrum beta-lactamase producing Klebsiella pneumoniae isolate 266 infected in ICR mouse assessed as change in bacterial load at 6.25 to 50 mg/kg, sc; type: functional; settings: dose mg/kg 6.25-50; route subcutaneous; in short: as §2
[8] = Ratio of fAUC to MIC in carbapenemase producing Klebsiella pneumoniae isolate 321-infected ICR mouse at 50% maximal effective concentration; type: functional; in short: as §3
Klebsiella pneumoniae [9] = test: Antibacterial activity against extended-spectrum beta-lactamase producing Klebsiella pneumoniae isolate 266 by broth microdilution method; type: functional; in short: as §1
Klebsiella pneumoniae [10] = test: Antibacterial activity against Klebsiella pneumoniae isolate 135 by broth microdilution method; type: functional; in short: as §1
Klebsiella pneumoniae [11] = test: Antibacterial activity against carbapenemase producing Klebsiella pneumoniae isolate 321 by broth microdilution method; type: functional; in short: as §1
[12] = Ratio of fAUC to MIC in Escherichia coli isolate 120-infected ICR mouse at bacteriostatic concentration; type: functional; in short: as §3
Klebsiella pneumoniae [13] = test: Antibacterial activity against extended-spectrum beta-lactamase producing Klebsiella pneumoniae isolate 255 by broth microdilution method; type: functional; in short: as §1
Klebsiella pneumoniae [14] = test: Antibacterial activity against extended-spectrum beta-lactamase producing Klebsiella pneumoniae isolate 320 infected in ICR mouse assessed as change in bacterial load at 6.25 to 50 mg/kg, sc; type: functional; settings: dose mg/kg 6.25-50; route subcutaneous; in short: as §2
[15] = Ratio of fAUC to MIC in Klebsiella pneumoniae isolate 134-infected ICR mouse at 80% maximal effective concentration; type: functional; in short: as §3
[16] = Ratio of fAUC to MIC in extended-spectrum beta-lactamase producing Escherichia coli isolate 321-infected ICR mouse at 80% maximal effective concentration; type: functional; in short: as §3
Escherichia coli [17] = test: Antibacterial activity against extended-spectrum beta-lactamase producing Escherichia coli isolate 321 infected in ICR mouse assessed as change in bacterial load at 6.25 to 50 mg/kg, sc; type: functional; settings: dose mg/kg 6.25-50; route subcutaneous; in short: as §2
Klebsiella pneumoniae [18] = test: Antibacterial activity against Klebsiella pneumoniae isolate 134 infected in ICR mouse assessed as change in bacterial load at 6.25 to 50 mg/kg, sc; type: functional; settings: dose mg/kg 6.25-50; route subcutaneous; in short: as §2
[19] = Ratio of fAUC to MIC in Klebsiella pneumoniae isolate 134-infected ICR mouse at bacteriostatic concentration; type: functional; in short: as §3
[20] = Ratio of fAUC to MIC in extended-spectrum beta-lactamase producing Escherichia coli isolate 322-infected ICR mouse at 80% maximal effective concentration; type: functional; in short: as §3
Escherichia coli [21] = test: Antibacterial activity against extended-spectrum beta-lactamase producing Escherichia coli isolate 322 by broth microdilution method; type: functional; in short: as §1
[22] = Ratio of fAUC to MIC in Escherichia coli isolate 120-infected ICR mouse at 50% maximal effective concentration; type: functional; in short: as §3
Klebsiella pneumoniae [23] = test: Antibacterial activity against extended-spectrum beta-lactamase producing Klebsiella pneumoniae isolate 320 by broth microdilution method; type: functional; in short: as §1
[24] = Half life in ICR mouse at 50 mg/kg, sc; type: ADME, organism-based; set-up: dose 50 mg/kg, route subcutaneous; settings: in vivo
[25] = Ratio of fAUC to MIC in extended-spectrum beta-lactamase producing Escherichia coli isolate 321-infected ICR mouse at bacteriostatic concentration; type: functional; in short: as §3
[26] = Ratio of fAUC to MIC in extended-spectrum beta-lactamase producing Escherichia coli isolate 321-infected ICR mouse at 50% maximal effective concentration; type: functional; in short: as §3
[27] = Ratio of fAUC to MIC in carbapenemase producing Klebsiella pneumoniae isolate 321-infected ICR mouse at 80% maximal effective concentration; type: functional; in short: as §3
[28] = Ratio of fAUC to MIC in Klebsiella pneumoniae isolate 134-infected ICR mouse at 50% maximal effective concentration; type: functional; in short: as §3
[29] = Ratio of fAUC to MIC in extended-spectrum beta-lactamase producing Klebsiella pneumoniae isolate 266-infected ICR mouse at 80% maximal effective concentration; type: functional; in short: as §3

CN(C)c1cc(NC(=O)CNC(C)(C)C)c(O)c2c1C[C@H]1C[C@H]3[C@H](N(C)C)C(O)=C(C(N)=O)C(=O)[C@@]3(O)C(O)=C1C2=O [TIGECYCLINE] showed an MIC (Escherichia coli [1]) of 0.5 µg/mL (≈ 0.854 µM), a Cmax [2] of 1700 ng/mL and an MIC (Klebsiella pneumoniae [3]) of 0.5 µg/mL (≈ 0.854 µM). The MIC (Escherichia coli [4]) was 0.25 µg/mL (≈ 0.427 µM), the log10CFU/ml (Escherichia coli [5]) was -2.4 and the fAUC/MIC [6] was 5.96. It also gave a log10CFU/ml (Klebsiella pneumoniae [7]) of -1.34, a fAUC/MIC [8] of 4.53 and an MIC (Klebsiella pneumoniae [9]) of 0.5 µg/mL (≈ 0.854 µM). It also gave an MIC (Klebsiella pneumoniae [10]) of 0.5 µg/mL (≈ 0.854 µM), an MIC (Klebsiella pneumoniae [11]) of 0.5 µg/mL (≈ 0.854 µM) and a fAUC/MIC [12] of 4.76. The MIC (Klebsiella pneumoniae [13]) was 2 µg/mL (≈ 3.41 µM), the log10CFU/ml (Klebsiella pneumoniae [14]) was -1.12 and the fAUC/MIC [15] was 10. For the same compound, the fAUC/MIC [16] was 9.07, the log10CFU/ml (Escherichia coli [17]) was -2.54 and the log10CFU/ml (Klebsiella pneumoniae [18]) was -1.42. The fAUC/MIC [19] was 6.53, the fAUC/MIC [20] was 10.6 and the MIC (Escherichia coli [21]) was 0.25 µg/mL (≈ 0.427 µM). The fAUC/MIC [22] was 3.7, the MIC (Klebsiella pneumoniae [23]) was 2 µg/mL (≈ 3.41 µM) and the half-life [24] was 9.9 h. The fAUC/MIC [25] was 6.83, the fAUC/MIC [26] was 6.4 and the fAUC/MIC [27] was 7.48. It also gave a fAUC/MIC [28] of 5.91 and a fAUC/MIC [29] of 7.15.
